What was measured:
Phosphodiesterase 3 = Phosphodiesterase 3 (Homo sapiens, UniProt Q14432+Q13370); assay: Inhibition of PDE3 in homogenates of human blood platelets
In short: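 PDE3 from human blood platelet homogenates. Radiometric assay: 50 mM Tris-HCl pH 7.4, 5 mM MgCl2, 0.5 µM cAMP plus [3H]cAMP; 5 min preincubation then 15 min at 37 °C; HCl stop, Crotalus atrox 5'-nucleotidase, QAE Sephadex separation, blank-corrected counts. Inhibitors at 0.5% DMSO final; IC50 by nonlinear regression; two independent determinations in triplicate.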

Phosphodiesterase 4 = Phosphodiesterase 4 (Homo sapiens, UniProt P27815+Q08499+Q07343+Q08493); assay: Inhibition of PDE4 in the cytosol of human neutrophils; type: protein assay
In short: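 Cytosol of human polymorphonuclear leukocytes from leukocyte concentrates, with motapizone 1 µM to suppress platelet PDE3. [3H]cAMP hydrolysis (0.5 µM cAMP, Tris-HCl pH 7.4, 5 mM MgCl2), 5 min preincubation plus 15 min at 37 °C. Snake venom nucleotidase step, ion-exchange separation, scintillation counting.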

COc1ccc(C2=NNC(=O)C(C)C2C)cc1OC (stereo in doubt; 3e)
Log IC50 (Phosphodiesterase 3): -5.4
Log IC50 (Phosphodiesterase 4): -6.2

COc1ccc(C2=NNC(=O)CC2C)cc1OC (stereo not given)
Log IC50 (Phosphodiesterase 3): -6.6
Log IC50 (Phosphodiesterase 4): -6.5

COc1ccc(-c2nnc(O)c3c2CCCC3)cc1OC
Log IC50 (Phosphodiesterase 4): -5.2

COc1ccc(C2=NN(c3ccccc3)C(=O)[C@@H]3CCCC[C@H]23)cc1OC
Log IC50 (Phosphodiesterase 4): -7.6

COc1ccc(C2=NN(c3ccccc3)C(=O)C(C)C2)cc1OC (stereo not given)
Log IC50 (Phosphodiesterase 3): < -5
Log IC50 (Phosphodiesterase 4): -6.9

COc1ccc(C2=NNC(=O)C(C)C2C)cc1OC (stereo in doubt; 3d)
Log IC50 (Phosphodiesterase 3): < -5
Log IC50 (Phosphodiesterase 4): -6.7

COc1ccc(C2=NN(Cc3ccccc3)C(=O)[C@@H]3CC=CC[C@H]23)cc1OC
Log IC50 (Phosphodiesterase 4): -8.4

COc1ccc(C2=NN(Cc3ccccc3)C(=O)[C@@H]3CCCC[C@H]23)cc1OC
Log IC50 (Phosphodiesterase 4): -8.1

COc1ccc(C2=NN(c3ccccc3)C(=O)[C@@H]3CCCC[C@@H]23)cc1OC
Log IC50 (Phosphodiesterase 4): -5.1

COc1ccc(-c2nn(-c3ccccc3)c(=O)c3c2CCCC3)cc1OC
Log IC50 (Phosphodiesterase 4): -5.3

COc1ccc(C2=NN(Cc3ccccc3)C(=O)CC2)cc1OC
Log IC50 (Phosphodiesterase 3): -5.3
Log IC50 (Phosphodiesterase 4): -7.1

COc1ccc(C2=NN(c3ccccc3)C(=O)C(C)C2C)cc1OC (stereo not given)
Log IC50 (Phosphodiesterase 3): < -5
Log IC50 (Phosphodiesterase 4): -7.3

COc1ccc(C2=NNC(=O)[C@@H]3CCCC[C@@H]23)cc1OC
Log IC50 (Phosphodiesterase 4): -5.3

COc1ccc(C2=NN(c3ccccc3)C(=O)CC2)cc1OC
Log IC50 (Phosphodiesterase 3): < -5
Log IC50 (Phosphodiesterase 4): -6.4

COc1ccc(C2=NNC(=O)[C@@H]3CC=CC[C@H]23)cc1OC (relative stereo)
Log IC50 (Phosphodiesterase 4): -7

COc1ccc(C2=NN(c3ccccc3)C(=O)[C@@H]3CC=CC[C@H]23)cc1OC
Log IC50 (Phosphodiesterase 4): -7.9

COc1cc(-c2ccc(=O)[nH]n2)ccc1OC(F)F [ZARDAVERINE]
Log IC50 (Phosphodiesterase 3): -6.2

COc1ccc(C2=NN(c3ccccc3)C(=O)CC2C)cc1OC (stereo not given)
Log IC50 (Phosphodiesterase 3): < -5
Log IC50 (Phosphodiesterase 4): -6.8

COc1ccc(-c2nn(-c3ccccc3)c(=O)c3ccccc23)cc1OC
Log IC50 (Phosphodiesterase 4): -5.8

COc1ccc(-c2nn(Cc3ccccc3)c(=O)c3c2CCCC3)cc1OC
Log IC50 (Phosphodiesterase 4): -5.8

COc1ccc(C2=NNC(=O)[C@@H]3CCCC[C@H]23)cc1OC (relative stereo)
Log IC50 (Phosphodiesterase 4): -6.4

COc1ccc(C2=NN(c3ccccc3)C(=O)[C@@H]3CC=CC[C@@H]23)cc1OC
Log IC50 (Phosphodiesterase 4): -6.1

COc1ccc(-c2nnc(O)c3ccccc23)cc1OC
Log IC50 (Phosphodiesterase 4): -5.8

COc1ccc(-c2nn(Cc3ccccc3)c(=O)c3ccccc23)cc1OC
Log IC50 (Phosphodiesterase 4): -6.5

COc1ccc(C2=NNC(=O)CC2)cc1OC
Log IC50 (Phosphodiesterase 3): -5.6
Log IC50 (Phosphodiesterase 4): -5.9

O=c1c2cccnc2c(-c2cccc([N+](=O)[O-])c2)nn1Cc1ccncc1 [PYRIDOPYRIDAZINONE]
Log IC50 (Phosphodiesterase 4): -8.3

Source: ChEMBL document CHEMBL1134544, “Novel selective PDE4 inhibitors. 1. Synthesis, structure-activity relationships, and molecular modeling of 4-(3,4-dimethoxyphenyl)-2H-phthalazin-1-ones and analogues” (J Med Chem, 2001)
